Here are results for 12 compounds from ChEMBL document CHEMBL1275363, “Design, synthesis, crystal structures, and antimicrobial activity of sulfonamide boronic acids as β-lactamase inhibitors” (J Med Chem, 2010).

A short description of experiment [1]: Inhibition of AmpC beta-lactamase.
Experiment [2] relates to Enterobacter cloacae. Nature of the experiment: Inhibition of Enterobacter cloacae beta-lactamase class C assessed as fold decrease in Ceftazidime MIC […]. The gist of the method:
(§1)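 MICs were measured on clinical isolates following CLSI guidelines in Mueller-Hinton medium. Inhibitor was dissolved in 50% DMSO, with final DMSO below 5%, and combined with ceftazidime at a 1:1 β-lactam:inhibitor ratio. Fold change is compared with ceftazidime alone. Values are means of three independent experiments.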

Experiment [3] deals with AmpC (Klebsiella pneumoniae) (UniProt Q84AD8). Nature of the experiment: Inhibition of Klebsiella pneumoniae AmpC beta-lactamase DHA-1 assessed as fold decrease in Ceftazidime MIC […]. The gist of the method:
as §1

The test system of experiment [4] is Escherichia coli. As to the kind of experiment: Inhibition of Escherichia coli beta-lactamase class C assessed as fold decrease in Ceftazidime MIC […]. The gist of the method:
as §1
For orientation: In agar diffusion tests the substance spreads into inoculated agar from a disc or well.

Experiment [5] concerns Pseudomonas aeruginosa. As to the kind of experiment: Inhibition of Pseudomonas aeruginosa beta-lactamase class C assessed as fold decrease in Ceftazidime MIC […]. The gist of the method:
as §1

The subject of experiment [6] is Citrobacter freundii. As to the kind of experiment: Inhibition of Citrobacter freundii beta-lactamase class C assessed as fold decrease in Ceftazidime MIC […]. The gist of the method:
as §1

Experiment [7] can be described thus: Inhibition of beta-lactamase CTX-M-9.
The subject of experiment [8] is Klebsiella pneumoniae. As to the kind of experiment: Antimicrobial activity against AmpC-beta lactamase producing Klebsiella pneumoniae by disk diffusion assay. The experiment is classed as functional, organism-based.
Experiment [9] concerns the target Beta-lactamase CTX-M-14 (Escherichia coli) (UniProt Q9L5C7). Nature of the experiment: Inhibition of Escherichia coli class A beta-lactamase CTX-M-14 assessed as fold decrease in Ceftazidime MIC […]. The essentials: as §1
In experiment [10] the target is AmpC (Klebsiella pneumoniae) (UniProt Q84AD8). Nature of the experiment: Inhibition of Klebsiella pneumoniae AmpC beta-lactamase DHA-1 assessed as increase in ceftazidime-induced antibacterial activity by disk diffusion assay.

Calls of active or inactive are those of the source. The rule behind the calls is not given here.

As a reminder, the Ki is a dissociation constant, usually derived from enzyme kinetics or from competition with a known ligand. A low value points to higher affinity. One may read the IC50 as the concentration that inhibits the measured activity by half. Read a low IC50 as greater potency.

In turn, `COC(=O)c1ccc(CS(=O)(=O)NCB2OC(C)(C)C(C)(C)O2)cc1` registered a Ki in [1] of 120 nM.
Turning to `Cc1ccc(S(=O)(=O)NCB(O)O)cc1`, the Ki in experiment [1] is 210 nM.
Turning to `O=S(=O)(Cc1ccccc1)NCB(O)O` [PINACOL(PHENYLMETHANESULFONYLAMINO)METHANEBORONATE], the fold change (FC) in [2] was determined as 8; in [3], 8; in [4], 8; in experiment [5], 8; in experiment [6], 8; in experiment [9], 16. This compound gave an IC50 in [7] of 6870 nM. Further, the result in experiment [8] was inactive. In addition, the outcome in experiment [10] was Active.
In the case of `CS(=O)(=O)NCB(O)O` [PINACOL(METHANESULFONYLAMINO)METHANEBORONATE], the Ki in [1] worked out at 789 nM.
The compound `O=C(O)c1ccc(CS(=O)(=O)NCB(O)O)cc1` displayed an IC50 in experiment [7] of 1500 nM. Also, in experiment [8], the result was inactive. For the same compound, the outcome in experiment [10] was Active.
`O=[N+]([O-])c1cccc(CS(=O)(=O)NCB(O)O)c1` displayed a Ki in experiment [1] of 189 nM.
`O=C(Cc1cccs1)N[C@H](B(O)O)c1cccc(C(=O)O)c1` showed a Ki in experiment [1] of 1 nM.
The compound `CCOc1ccc2ccccc2c1S(=O)(=O)NCB(O)O` gave a Ki in experiment [1] of 670 nM.
With `O=C(Cc1ccccc1)NCB(O)O`, the Ki in [1] was found to be 570 nM.
`O=C(Cc1cccs1)N[C@@H](Cc1cccc(C(=O)O)c1)B(O)O`: the Ki in [1] was 39 nM.
Same read-out and setting: as for `O=S(=O)(Cc1ccccc1)N[C@@H](Cc1ccccc1)B(O)O`, the figure is 3720 nM; as for `Nc1cccc(CS(=O)(=O)NCB(O)O)c1`, 106 nM.
